These results are taken from ChEMBL document CHEMBL1795235, “Quercetin diacylglycoside analogues showing dual inhibition of DNA gyrase and topoisomerase IV as novel antibacterial agents” (J Med Chem, 2011).

Molecules are shown by their SMILES. In brackets after ≈: the same amount, converted by molar mass.

For test [1], the system named is Staphylococcus aureus. The experiment in a line: Antibacterial activity against methicillin-resistant Staphylococcus aureus OM481 after 24 hrs by microdilution method. The conditions noted are these: OM481, 24 h. In kind it is functional. The method, boiled down:
(§1)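 Broth microdilution in Mueller-Hinton broth with 0.85% NaCl, inoculum about 10^5 CFU per 100 μL. Compounds were diluted in water from 25.6 mg/mL stocks to final 2-fold series of 0.062–128 μg/mL. Plates were incubated 24 h at 35 °C. MIC was the lowest concentration at which all triplicate wells were clear, from three independent determinations.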

The test system of test [2] is Enterococcus. The experiment in a line: Antibacterial activity against vancomycin resistant Enterococcus NCTC 12201 after 24 hrs by microdilution method. The conditions noted are these: NCTC 12201, 24 h. It counts as functional. Summed up: as §1
For the next test, the system named is Streptococcus pneumoniae. Kind of test: Antibacterial activity against Streptococcus pneumoniae R6 after 24 hrs by microdilution method. In kind it is functional. The conditions noted are these: R6, 24 h. Summed up: (§2)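 Broth microdilution in Mueller-Hinton broth with 0.85% NaCl, inoculum about 10^5 CFU per 100 μL. Compounds diluted from 25.6 mg/mL stocks in water to 2-fold series, final 0.062–128 μg/mL. […] Three independent determinations.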

The subject of test [3] is Staphylococcus aureus. The experiment in a line: Antibacterial activity against methicillin-susceptible Staphylococcus aureus 209P after 24 hrs by microdilution method. It counts as functional. Summed up: as §1
Test [4] concerns Staphylococcus aureus. The experiment in a line: Antibacterial activity against methicillin-resistant Staphylococcus aureus OM584 after 24 hrs by microdilution method. It counts as functional. The conditions noted are these: OM584, 24 h. The method, boiled down: as §1
Test [5] deals with Enterococcus. The experiment in a line: Antibacterial activity against vancomycin resistant Enterococcus FN-1 after 24 hrs by microdilution method. It counts as functional. The conditions noted are these: FN-1, 24 h. Summed up:
as §1

Test [6] can be described thus: Inhibition of Escherichia coli DNA topoisomerase 4 subunit ParC/DNA topoisomerase 4 subunit ParE-mediated decatenation of kDNA by densitometry. The method, boiled down:
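Purchased E. coli topoIV kit enzyme, one unit with 200 ng kDNA, 37 °C, 30 min. Buffer: 50 mM HEPES-KOH pH 7.6, 5 mM magnesium acetate, 100 mM potassium glutamate, 10 mM DTT, 1 mM ATP, 40% glycerol. Gel on 1.0% agarose in TAE. IC50 of decatenation from densitometry by interpolation equation, at least three determinations.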

Test [7] deals with Staphylococcus aureus. The experiment in a line: Antibacterial activity against methicillin-resistant Staphylococcus aureus N315 after 24 hrs by microdilution method. It counts as functional. The conditions noted are these: N315, 24 h. Summed up: as §1
Test [8] is described as follows: Inhibition of Staphylococcus aureus DNA Topoisomerase 4-mediated decatenation of kDNA after 30 mins by densitometry. Summed up: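 Purchased S. aureus topoIV, one unit with 200 ng kDNA, 37 °C, 30 min. Products resolved on 1.0% agarose in TAE. IC50 of decatenation from densitometry by interpolation equation, at least three determinations.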
Test [9] concerns Staphylococcus aureus. Kind of test: Antibacterial activity against methicillin-resistant Staphylococcus aureus COL after 24 hrs by microdilution method. It counts as functional. The method, boiled down: as §1
Test [10] relates to Staphylococcus aureus. The experiment in a line: Antibacterial activity against vancomycin-intermediate Staphylococcus aureus Mu50 after 24 hrs by microdilution method. In kind it is functional. The conditions noted are these: Mu50, 24 h. The method, boiled down: as §1
The test system of the next test is Pseudomonas aeruginosa. The experiment in a line: Antibacterial activity against Pseudomonas aeruginosa PAO1 after 24 hrs by microdilution method. It counts as functional. The conditions noted are these: PAO1, 24 h. The method, boiled down: as §2
The next test has as its system Escherichia coli. Kind of test: Antibacterial activity against Escherichia coli K-12 after 24 hrs by microdilution method. It counts as functional. The conditions noted are these: K-12, 24 h. Summed up: as §2
The nature of test [11]: Inhibition of Escherichia coli DNA gyrase assessed as inhibition of pBR322 supercoiling by densitometry. Summed up:
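One unit of E. coli gyrase with 0.5 μg relaxed pBR322 DNA, 37 °C, 30 min. Stopped with sucrose/EDTA dye, run on 1.0% agarose in TAE. IC50 from densitometry via log-interpolation equation.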

As to `Cc1ccc(CCC(=O)O[C@H]2[C@H](Oc3c(-c4ccc(O)c(O)c4)oc4cc(O)cc(O)c4c3=O)O[C@H](CO)[C@@H](O)[C@@H]2OC(=O)CCc2ccc(C)cc2)cc1`, the MIC worked out at 2 µg/mL (≈ 2.64 µM) with Staphylococcus aureus [1]; 4 µg/mL (≈ 5.29 µM) in the test with Enterococcus [2]; 1 µg/mL (≈ 1.32 µM) with Streptococcus pneumoniae; 1 µg/mL (≈ 1.32 µM) in the test with Staphylococcus aureus [3]; 2 µg/mL (≈ 2.64 µM) against Staphylococcus aureus [4]; 2 µg/mL (≈ 2.64 µM) in the test with Enterococcus [5]. Further, the MIC against Staphylococcus aureus [7] worked out at 1 µg/mL (≈ 1.32 µM); in the test with Staphylococcus aureus [9], 4 µg/mL (≈ 5.29 µM); in the test with Staphylococcus aureus [10], 1 µg/mL (≈ 1.32 µM). The values for the half-maximal inhibitory concentration (IC50) in [6] and in [8] were 11.6 µM and 2.02 µM, respectively.
Turning to `CCOc1ccc(C(=O)O[C@H]2[C@H](Oc3c(-c4ccc(O)c(O)c4)oc4cc(O)cc(O)c4c3=O)O[C@H](CO)[C@@H](O)[C@@H]2OC(=O)c2ccc(OCC)cc2)cc1`, the minimum inhibitory concentration (MIC) against Staphylococcus aureus [1] was determined as 2 µg/mL (≈ 2.63 µM); in the test on Enterococcus [2] it was 4 µg/mL (≈ 5.26 µM); against Streptococcus pneumoniae it was 1 µg/mL (≈ 1.31 µM); against Staphylococcus aureus [3], 1 µg/mL (≈ 1.31 µM); in the test on Staphylococcus aureus [4] it was 2 µg/mL (≈ 2.63 µM); against Enterococcus [5], 2 µg/mL (≈ 2.63 µM). Further, the figures for the minimum inhibitory concentration (MIC) against Staphylococcus aureus [7], in the test on Staphylococcus aureus [9] and with Staphylococcus aureus [10] were 1 µg/mL (≈ 1.31 µM), 4 µg/mL (≈ 5.26 µM) and 1 µg/mL (≈ 1.31 µM), respectively. Besides, the IC50 in test [6] turned out to be 11 µM; in test [8] it was 1.98 µM.
In the case of `CO[C@@H]1[C@@H](OC(N)=O)[C@@H](O)[C@H](Oc2ccc3c(O)c(NC(=O)c4ccc(O)c(CC=C(C)C)c4)c(=O)oc3c2C)OC1(C)C` [NOVOBIOCIN], the minimal inhibitory concentration (MIC) against Staphylococcus aureus [1] was determined as 0.25 µg/mL (≈ 0.408 µM); against Enterococcus [2] it was 2 µg/mL (≈ 3.26 µM); in the test with Pseudomonas aeruginosa, 8 µg/mL (≈ 13.1 µM); in the test on Streptococcus pneumoniae it was 0.25 µg/mL (≈ 0.408 µM); in the test with Staphylococcus aureus [3], 0.13 µg/mL (≈ 0.212 µM); against Staphylococcus aureus [4] it was 0.25 µg/mL (≈ 0.408 µM). Also, the MIC against Enterococcus [5] was above 128 µg/mL; in the test on Staphylococcus aureus [7], 0.13 µg/mL (≈ 0.212 µM); in the test on Staphylococcus aureus [9], 0.25 µg/mL (≈ 0.408 µM); in the test with Escherichia coli it was 8 µg/mL (≈ 13.1 µM); against Staphylococcus aureus [10], 8 µg/mL (≈ 13.1 µM). This compound came in with a half-inhibitory concentration (IC50) in [6] of 0.11 µM.
As for `CC(=O)OC[C@H]1O[C@@H](Oc2c(-c3ccc(O)c(O)c3)oc3cc(O)cc(O)c3c2=O)[C@H](OC(C)=O)[C@@H](OC(C)=O)[C@H]1OC(C)=O`, the MIC with Staphylococcus aureus [1] is 32 µg/mL (≈ 50.6 µM); with Enterococcus [2], 32 µg/mL (≈ 50.6 µM); with Pseudomonas aeruginosa, above 128 µg/mL; with Streptococcus pneumoniae, 64 µg/mL (≈ 101 µM); with Staphylococcus aureus [3], 64 µg/mL (≈ 101 µM); against Staphylococcus aureus [4], 32 µg/mL (≈ 50.6 µM). Also, the minimal inhibitory concentration (MIC) in the test with Enterococcus [5] is 32 µg/mL (≈ 50.6 µM); against Staphylococcus aureus [7], 64 µg/mL (≈ 101 µM); in the test with Staphylococcus aureus [9], 128 µg/mL (≈ 202 µM); against Escherichia coli, above 128 µg/mL; against Staphylococcus aureus [10], 64 µg/mL (≈ 101 µM).
For `CCCc1ccc(C(=O)O[C@H]2[C@H](Oc3c(-c4ccc(O)c(O)c4)oc4cc(O)cc(O)c4c3=O)O[C@H](CO)[C@@H](O)[C@@H]2OC(=O)c2ccc(CCC)cc2)cc1`, the MIC in the test on Staphylococcus aureus [1] is 2 µg/mL (≈ 2.64 µM); against Enterococcus [2] it was 4 µg/mL (≈ 5.29 µM); against Streptococcus pneumoniae, 1 µg/mL (≈ 1.32 µM); with Staphylococcus aureus [3], 1 µg/mL (≈ 1.32 µM); with Staphylococcus aureus [4], 2 µg/mL (≈ 2.64 µM); with Enterococcus [5] it was 2 µg/mL (≈ 2.64 µM). For the same compound, the values for the minimum inhibitory concentration (MIC) in the test with Staphylococcus aureus [7], in the test on Staphylococcus aureus [9] and against Staphylococcus aureus [10] were 1 µg/mL (≈ 1.32 µM), 4 µg/mL (≈ 5.29 µM) and 1 µg/mL (≈ 1.32 µM), respectively. In addition, the IC50 was determined as 11.8 µM in [6] and 1.83 µM in test [8].
Regarding `CCn1cc(C(=O)O)c(=O)c2cc(F)c(N3CCNCC3)cc21` [NORFLOXACIN], the MIC against Staphylococcus aureus [1] came out at 64 µg/mL (≈ 200 µM); in the test with Enterococcus [2], 4 µg/mL (≈ 12.5 µM); with Pseudomonas aeruginosa it was 0.25 µg/mL (≈ 0.783 µM); in the test with Streptococcus pneumoniae, 0.25 µg/mL (≈ 0.783 µM); in the test on Staphylococcus aureus [3], 0.5 µg/mL (≈ 1.57 µM); in the test with Staphylococcus aureus [4], 128 µg/mL (≈ 401 µM). Besides, the MIC is above 128 µg/mL against Enterococcus [5]; 2 µg/mL (≈ 6.26 µM) against Staphylococcus aureus [7]; 1 µg/mL (≈ 3.13 µM) with Staphylococcus aureus [9]; 0.25 µg/mL (≈ 0.783 µM) with Escherichia coli; above 128 µg/mL in the test with Staphylococcus aureus [10]. In addition, the IC50 in [11] was 0.09 µM; in [8], 3.5 µM.
Take `CCOc1ccc(CCC(=O)O[C@H]2[C@H](Oc3c(-c4ccc(O)c(O)c4)oc4cc(O)cc(O)c4c3=O)O[C@H](CO)[C@@H](O)[C@@H]2OC(=O)CCc2ccc(OCC)cc2)cc1`: the MIC with Staphylococcus aureus [1] stood at 2 µg/mL (≈ 2.45 µM); against Enterococcus [2], 4 µg/mL (≈ 4.9 µM); in the test with Streptococcus pneumoniae it was 1 µg/mL (≈ 1.22 µM); against Staphylococcus aureus [3], 1 µg/mL (≈ 1.22 µM); with Staphylococcus aureus [4], 2 µg/mL (≈ 2.45 µM); in the test with Enterococcus [5], 2 µg/mL (≈ 2.45 µM). For the same compound, the figures for the MIC in the test on Staphylococcus aureus [7], against Staphylococcus aureus [9] and in the test with Staphylococcus aureus [10] were 1 µg/mL (≈ 1.22 µM), 4 µg/mL (≈ 4.9 µM) and 1 µg/mL (≈ 1.22 µM), respectively. The half-inhibitory concentration (IC50) in test [6] was above 12 µM; in test [8], 3.02 µM.
